Data set [1] can be described thus: folding enthalpy; higher = less favourable; fluorescence melt of hairpins on a sequencing array, two-state fit. The settings on record: sodium 0.088 M. In outline:
(§1)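 Library hairpins on a sequenced MiSeq flow cell carried annealed Cy3 and quencher oligos, and their Cy3 fluorescence was imaged in 50 mM Na-HEPES pH 8.0 with 25 mM NaCl, in 2.5 °C steps up to 60 °C. Signals were normalised to Cy3 before quenching and to control constructs. Melting temperature and folding enthalpy were obtained from bootstrapped two-state fits, combined by inverse-variance weighting across four replicates, and the fitted temperatures were then raised by 9.35 °C to match UV melts.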

Data set [2] can be described thus: melting temperature; fluorescence melt of hairpins on a sequencing array, two-state fit, raised by 9.35 °C to match UV melts. Conditions: sodium 0.088 M. The method, boiled down:
as §1

On to GGTAGTCGAAAGACAACC (((.(((....))).))), for which the folding enthalpy in data set [1] was -25.2 kcal/mol. In addition, the Tm in data set [2] turned out to be 51.3 °C.
In the same order, the values of GATCCACCTGTGGATC ((((((....)))))) are -42.1 kcal/mol and 63.8 °C.
On the same counts, the results for GGGATCCCGAAAGGGCCC (((..(((....)))))) are -16.4 kcal/mol and 45 °C.
On the same counts, the results for GAATCCGAAAGGATTC ((((((....)))))) are -37 kcal/mol and 66.5 °C.
As to GCGTTGCGAAAGCCAAGC ((.(.((....)).).)), the folding enthalpy in data set [1] is -21.3 kcal/mol. For the same sequence, the Tm in data set [2] was 46.9 °C.
Regarding GCTTCGGGAAACTGAAGC (((((.(....).))))), the folding enthalpy in data set [1] is -41.3 kcal/mol. For the same sequence, the Tm in data set [2] was 53.2 °C.
On the same counts, the results for GGTCTGCGAAAGCAACC (((.(((....)))))) are -18.8 kcal/mol and 44.6 °C.
In the same order, the values of GATCACGCTCGTGATC ((((((....)))))) are -45.5 kcal/mol and 60.9 °C.
In the same order, the values of GTCTAACGAAAGTTGAC (((.(((....)))))) are -24.9 kcal/mol and 43.6 °C.
As to GTCTAGGAAACTAGAC ((((((....)))))), in data set [1], the folding enthalpy was -39.2 kcal/mol. The Tm in data set [2] was 50.8 °C.
On the same counts, the results for GTTGCACCGAAAGGTAAC (((..(((....)))))) are -14.4 kcal/mol and 30.4 °C.
For the sequence GGAACACGAAAGTGATCC (((.(((....))).))), the folding enthalpy in data set [1] is -28.5 kcal/mol. Moreover, in data set [2], the Tm came out at 52.7 °C.
As to CATGTGAAAACATG (((((....))))), the folding enthalpy in data set [1] is -23.3 kcal/mol. The Tm in data set [2] is 47.2 °C.
In the same order, the values of GATCCGGCGGCGGATC ((((((....)))))) are -41.5 kcal/mol and 58.7 °C.
On the same counts, the results for GCACGTGGAAACATGTGC ((((.((....)).)))) are -36.8 kcal/mol and 56.9 °C.
On the same counts, the results for GGGCTTGGAAACGAGCTC (.(((.(....).))).) are -29.7 kcal/mol and 42 °C.
With GTCTGTGGAAACATAGGC (.((.((....)).)).), in data set [1], the folding enthalpy was -16.4 kcal/mol. Also, the Tm in data set [2] worked out at 31.3 °C.
In the case of GGTCAGGGAAACTTGGCC ((.((.(....).)).)), the folding enthalpy in data set [1] was -26.1 kcal/mol. In data set [2], the Tm was found to be 38.2 °C.
GTCTTCGAAAGAACGAC ((((((....))).))): the folding enthalpy in data set [1] is -21.2 kcal/mol. For the same sequence, in data set [2], the Tm was found to be 37.6 °C.
In the same order, the values of GTAGGGGAAACCCTAC ((((((....)))))) are -36.7 kcal/mol and 55.4 °C.
In the same order, the values of GAGAGCGAAAGCTACTC ((((((....))).))) are -14.5 kcal/mol and 43.7 °C.
On the same counts, the results for GTAGCCCGAAAGGGTAC (((.(((....)))))) are -17.7 kcal/mol and 48.6 °C.
In the case of GTGGATGGAAACATCCGC (.(((((....))))).), the folding enthalpy in data set [1] was -28 kcal/mol. In addition, in data set [2], the Tm came to 56.1 °C.
On the same counts, the results for GGATTCGAAAGAAATCC ((((((....))).))) are -24.1 kcal/mol and 44 °C.
In the same order, the values of GTGACCCGAAAGGGCCAC (((.(((....))).))) are -41 kcal/mol and 59.5 °C.
In the same order, the values of GATCACGTACGTGATC ((((((....)))))) are -47.7 kcal/mol and 64 °C.
Turning to GGACCGCGAAAGCGTCC (((.(((....)))))), in data set [1], the folding enthalpy is -17.1 kcal/mol. The Tm in data set [2] came to 59.6 °C.
Turning to GACATAGGAAACTGTGTC ((((.((....)).)))), the folding enthalpy in data set [1] was -40.5 kcal/mol. In addition, the Tm in data set [2] came out at 44.4 °C.
On the same counts, the results for GATCGTACCACGATC ((((((...)))))) are -33.7 kcal/mol and 57.3 °C.
Take GGGCCTTCGAAAGAACCC (((..(((....)))))): the folding enthalpy in data set [1] is -7.96 kcal/mol. Further, the Tm in data set [2] turned out to be 30.4 °C.
Take GATCGCCGATGCGATC ((((((....)))))): in data set [1], the folding enthalpy is -32 kcal/mol. Besides, the Tm in data set [2] stood at 66.6 °C.
In the same order, the values of GGAACTGGAAACAGTTCC (((((((....))))))) are -42.7 kcal/mol and 65.7 °C.
In the same order, the values of GATCCTGGTAGGATC ((((((...)))))) are -32.6 kcal/mol and 54.6 °C.
GGCCCCGAAAGGGAGCC ((((((....))).))): in data set [1], the folding enthalpy is -31.6 kcal/mol. In data set [2], the Tm turned out to be 68.4 °C.
On the same counts, the results for GGTGCGGGAAACCACACC ((((.((....)).)))) are -54.3 kcal/mol and 51.1 °C.
In the same order, the values of GCTAAGCGAAAGCCCAGC (((..((....))..))) are -16.8 kcal/mol and 34.5 °C.
On the same counts, the results for GTGGCGGGAAACTGCCGC (.(((.(....).))).) are -22.2 kcal/mol and 53.5 °C.
